Results from ChEMBL document CHEMBL1156597, “Structure-activity relationship of kahalalide F synthetic analogues” (J Med Chem, 2008).

How the values were obtained:
[1] = Cytotoxicity against human IGROV-ET cells after 48 hrs by SRB assay; assay type: functional; details: for CC50: read-out: LC50 (the source's name)
Summary of the method: (§1)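 Cells grown in RPMI 1640 with 10% FBS and penicillin/streptomycin at 37 °C and 5% CO₂, trypsinized, then seeded at 5 × 10³/well. After 18 h drug-free attachment, samples in DMSO/EtOH/PBS (0.5:0.5:99) were added for 48 h continuous exposure. Cells were fixed with cold TCA (1 h, 4 °C) and stained with SRB (10 min). Tris-solubilized stain read at 490 nm. Triplicate wells, mean ± SD; GI₅₀ derived.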

SK-BR-3 = test: Cytotoxicity against human SKBR3 cells after 48 hrs by SRB assay; assay type: functional; details: SK-BR-3, 48 h; for CC50: read-out: LC50 (the source's name); summary of the method: as §1
PANC-1 = test: Cytotoxicity against human PANC1 cells after 48 hrs by SRB assay; assay type: functional; details: PANC-1, 48 h; for CC50: read-out: LC50 (the source's name); summary of the method: as §1
HT-29 = test: Cytotoxicity against human HT29 cells after 48 hrs by SRB assay; assay type: functional, cell-based; details: Homo sapiens, HT-29, 48 h; for CC50: read-out: LC50 (the source's name); summary of the method: as §1
K562 = test: Cytotoxicity against human K562 cells after 48 hrs by SRB assay; assay type: functional; details: K562, 48 h; for CC50: read-out: LC50 (the source's name); summary of the method: as §1
LoVo [2] = test: Cytotoxicity against human LoVo cells after 48 hrs by SRB assay; assay type: functional; details: for CC50: read-out: LC50 (the source's name)
[3] = Cytotoxicity against human IGROV cells after 48 hrs by SRB assay; assay type: functional; details: for CC50: read-out: LC50 (the source's name); summary of the method: as §1
LoVo [4] = test: Cytotoxicity against human doxorubicin resistant LoVo cells after 48 hrs by SRB assay; assay type: functional; details: for CC50: read-out: LC50 (the source's name); summary of the method: as §1
A549 = test: Cytotoxicity against human A549 cells after 48 hrs by SRB assay; assay type: functional, cell-based; details: Homo sapiens, A549, 48 h; summary of the method: as §1
HeLa = test: Cytotoxicity against human HeLa cells after 48 hrs by SRB assay; assay type: functional; details: for CC50: read-out: LC50 (the source's name); summary of the method: as §1
SK-MEL-28 = test: Cytotoxicity against human SK-MEL-28 cells after 48 hrs by SRB assay; assay type: functional, cell-based; details: Homo sapiens, SK-MEL-28, 48 h; for CC50: read-out: LC50 (the source's name); summary of the method: as §1
DU-145 = test: Cytotoxicity against human DU145 cells after 48 hrs by SRB assay; assay type: functional, cell-based; details: Homo sapiens, DU-145, 48 h; for CC50: read-out: LC50 (the source's name); summary of the method: as §1
[5] = Cytotoxicity against human HeLa-APL cells after 48 hrs by SRB assay; assay type: functional; summary of the method: as §1

With C/C=C1\NC(=O)[C@H](c2ccccc2)NC(=O)[C@@H](C(C)C)NC(=O)[C@@H]([C@H](C)CC)NC(=O)[C@H](NC(=O)[C@H](NC(=O)[C@H](CCCN)NC(=O)[C@H]2CCCN2C(=O)[C@H](NC(=O)[C@@H](NC(=O)[C@@H](NC(=O)[C@H](NC(=O)CCCC(C)C)C(C)C)[C@@H](C)O)C(C)C)C(C)C)[C@H](C)CC)[C@H](C)OC(=O)[C@H](C(C)C)NC1=O the GI50 [1] was 797 nM, the GI50 ([1]; read-out: GI50) was 806 nM and the CC50 [1] was 536 nM. It also gave a TGI (SK-BR-3) of 386 nM, a GI50 (SK-BR-3; read-out: GI50) of 438 nM and a CC50 (SK-BR-3) of 360 nM. It also gave a GI50 (PANC-1) of 1660 nM, a TGI (PANC-1) of 1660 nM and a CC50 (PANC-1) of 1660 nM. For the same molecule, the CC50 (HT-29) was 416 nM, the GI50 (K562) was 1810 nM and the TGI (K562) was 1810 nM. It also gave a CC50 (K562) of 1810 nM, a GI50 (LoVo [2]) of 417 nM and a TGI (LoVo [2]) of 533 nM. For the same molecule, the CC50 (LoVo [2]) was 341 nM, the GI50 [3] was 720 nM and the GI50 ([3]; read-out: GI50) was 503 nM. The CC50 [3] was 498 nM, the GI50 (LoVo [4]) was 409 nM and the CC50 (LoVo [4]) was 333 nM. It also gave an LC50 (A549) of 1090 nM, a TGI (A549) of 1090 nM and a GI50 (A549; read-out: GI50) of 1090 nM. For the same molecule, the CC50 (HeLa) was 903 nM, the TGI (SK-MEL-28) was 1110 nM and the GI50 (SK-MEL-28; read-out: GI50) was 1110 nM. For the same molecule, the CC50 (SK-MEL-28) was 1110 nM, the GI50 (DU-145) was 872 nM and the GI50 (DU-145; read-out: GI50) was 872 nM. It also gave a CC50 (DU-145) of 872 nM and an LC50 (concentration giving 50% net cell kill) [5] of 912 nM.
Work on C/C=C1\NC(=O)[C@H](Cc2ccccc2)NC(=O)[C@@H](C(C)C)NC(=O)[C@@H]([C@H](C)CC)NC(=O)[C@H](NC(=O)[C@H](NC(=O)[C@H](CCCNC(=O)CCC2CCCCC2)NC(=O)[C@H]2CCCN2C(=O)[C@H](NC(=O)[C@@H](NC(=O)[C@@H](NC(=O)[C@H](NC(=O)CCCC(C)C)C(C)C)[C@@H](C)O)C(C)C)C(C)C)[C@H](C)CC)[C@H](C)OC(=O)[C@H](C(C)C)NC1=O yielded a GI50 [1] of 158 nM, a GI50 ([1]; read-out: GI50) of 103 nM and a CC50 [1] of 547 nM. For the same molecule, the GI50 (SK-BR-3) was 39 nM, the GI50 (SK-BR-3; read-out: GI50) was 36.2 nM and the CC50 (SK-BR-3) was 94.7 nM. The CC50 (PANC-1) was 163 nM, the GI50 (HT-29) was 66.6 nM and the TGI (HT-29) was 85 nM. The CC50 (HT-29) was 130 nM, the CC50 (K562) was 17.7 nM and the GI50 (LoVo [2]) was 39.2 nM. It also gave a TGI (LoVo [2]) of 63.4 nM, a CC50 (LoVo [2]) of 201 nM and a GI50 [3] of 89.8 nM. The GI50 ([3]; read-out: GI50) was 48.1 nM, the CC50 [3] was 459 nM and the GI50 (LoVo [4]) was 93.5 nM. The TGI (LoVo [4]) was 93.7 nM, the CC50 (LoVo [4]) was 93.8 nM and the GI50 (A549) was 196 nM. The LC50 (A549) was 365 nM, the GI50 (A549; read-out: GI50) was 109 nM and the GI50 (HeLa) was 83.6 nM. It also gave a TGI (HeLa) of 175 nM, a CC50 (HeLa) of 799 nM and a GI50 (SK-MEL-28) of 150 nM. For the same molecule, the GI50 (SK-MEL-28; read-out: GI50) was 94.3 nM, the CC50 (SK-MEL-28) was 327 nM and the GI50 (DU-145) was 176 nM. It also gave a GI50 (DU-145; read-out: GI50) of 76.6 nM, a CC50 (DU-145) of 853 nM and a GI50 [5] of 166 nM. It also gave an LC50 (concentration giving 50% net cell kill) [5] of 893 nM and a TGI [5] of 264 nM.
C/C=C1\NC(=O)[C@H](Cc2ccccc2)NC(=O)[C@@H](C(C)C)NC(=O)[C@@H]([C@H](C)CC)NC(=O)[C@H](NC(=O)[C@H](NC(=O)[C@H](CCCNC(=O)/C=C/CCC)NC(=O)[C@H]2CCCN2C(=O)[C@H](NC(=O)[C@@H](NC(=O)[C@@H](NC(=O)[C@H](NC(=O)CCCC(C)C)C(C)C)[C@@H](C)O)C(C)C)C(C)C)[C@H](C)CC)[C@H](C)OC(=O)[C@H](C(C)C)NC1=O showed a GI50 [1] of 250 nM, a GI50 ([1]; read-out: GI50) of 205 nM and a CC50 [1] of 517 nM. It also gave a GI50 (SK-BR-3) of 67.8 nM, a GI50 (SK-BR-3; read-out: GI50) of 55.7 nM and a CC50 (SK-BR-3) of 102 nM. The GI50 (PANC-1) was 1670 nM, the TGI (PANC-1) was 1670 nM and the CC50 (PANC-1) was 1670 nM. For the same molecule, the GI50 (HT-29) was 126 nM, the TGI (HT-29) was 103 nM and the CC50 (HT-29) was 268 nM. For the same molecule, the GI50 (K562) was 1240 nM, the TGI (K562) was 1820 nM and the CC50 (K562) was 1820 nM. The GI50 (LoVo [2]) was 75.6 nM, the TGI (LoVo [2]) was 82.4 nM and the CC50 (LoVo [2]) was 90.6 nM. The GI50 [3] was 221 nM, the GI50 ([3]; read-out: GI50) was 179 nM and the CC50 [3] was 467 nM. For the same molecule, the GI50 (LoVo [4]) was 140 nM, the TGI (LoVo [4]) was 116 nM and the CC50 (LoVo [4]) was 96.9 nM. The LC50 (A549) was 1090 nM, the TGI (A549) was 1090 nM and the GI50 (A549; read-out: GI50) was 619 nM. It also gave a GI50 (HeLa) of 407 nM, a TGI (HeLa) of 670 nM and a CC50 (HeLa) of 908 nM. The TGI (SK-MEL-28) was 1120 nM, the GI50 (SK-MEL-28; read-out: GI50) was 814 nM and the CC50 (SK-MEL-28) was 1120 nM. For the same molecule, the GI50 (DU-145) was 876 nM, the GI50 (DU-145; read-out: GI50) was 661 nM and the CC50 (DU-145) was 876 nM. It also gave a GI50 [5] of 503 nM, an LC50 (concentration giving 50% net cell kill) [5] of 802 nM and a TGI [5] of 514 nM.
Work on C/C=C1\NC(=O)[C@H](Cc2ccc(-c3ccccc3)cc2)NC(=O)[C@@H](C(C)C)NC(=O)[C@@H]([C@H](C)CC)NC(=O)[C@H](NC(=O)[C@H](NC(=O)[C@H](CCCN)NC(=O)[C@H]2CCCN2C(=O)[C@H](NC(=O)[C@@H](NC(=O)[C@@H](NC(=O)[C@H](NC(=O)CCCC(C)C)C(C)C)[C@@H](C)O)C(C)C)C(C)C)[C@H](C)CC)[C@H](C)OC(=O)[C@H](C(C)C)NC1=O yielded a GI50 [1] of 230 nM, a GI50 ([1]; read-out: GI50) of 134 nM and a CC50 [1] of 536 nM. For the same molecule, the TGI (SK-BR-3) was 183 nM, the GI50 (SK-BR-3; read-out: GI50) was 68.9 nM and the CC50 (SK-BR-3) was 968 nM. The GI50 (PANC-1) was 1240 nM, the TGI (PANC-1) was 1330 nM and the CC50 (PANC-1) was 1400 nM. The GI50 (HT-29) was 214 nM, the TGI (HT-29) was 187 nM and the CC50 (HT-29) was 516 nM. For the same molecule, the CC50 (K562) was 1420 nM, the GI50 (LoVo [2]) was 184 nM and the TGI (LoVo [2]) was 268 nM. For the same molecule, the CC50 (LoVo [2]) was 317 nM, the GI50 [3] was 159 nM and the GI50 ([3]; read-out: GI50) was 253 nM. The CC50 [3] was 564 nM, the GI50 (LoVo [4]) was 177 nM and the TGI (LoVo [4]) was 239 nM. For the same molecule, the CC50 (LoVo [4]) was 284 nM, the LC50 (A549) was 947 nM and the TGI (A549) was 56.6 nM. It also gave a GI50 (A549; read-out: GI50) of 52.1 nM, a GI50 (HeLa) of 220 nM and a TGI (HeLa) of 372 nM. The CC50 (HeLa) was 812 nM, the GI50 (SK-MEL-28) was 214 nM and the GI50 (SK-MEL-28; read-out: GI50) was 190 nM. For the same molecule, the CC50 (SK-MEL-28) was 644 nM, the GI50 (DU-145) was 146 nM and the GI50 (DU-145; read-out: GI50) was 166 nM. The CC50 (DU-145) was 129 nM, the GI50 [5] was 482 nM and the LC50 (concentration giving 50% net cell kill) [5] was 1120 nM. The TGI [5] was 762 nM.
